# CaV13 ICDI inh: Primary screen for inhibitors of IQ motif and Ca2+-dependent inactivation inhibitor domain binding in CACNA1D, Förster resonance energy transfer in living cells, … | HEK cells, CFP/YFP FRET ICDI-IQ, plate reader, 10 min; percent FRET-ratio fall versus neutral wells | actives 0.098% (n = 340,000) | AID 743397 | inhibition, % at 12.3 µM;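 active = mean replicate inhibition of at least 30% and at least 1% of replicates passing that level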;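 note: 0% = median of the neutral control wells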
# ADAM17 inh: inhibitors of human ADAM17 | P78536 | recombinant ADAM17, EDANS/DABCYL FRET peptide cleavage | inhibition, % at 6.95 µM | actives 0.83% (n = 370,000) | AID 720648;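 active = inhibition above the mean of compounds lying between control limits plus 3 SD, set per campaign, cut at about 8.5% in these data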;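 note: 0% = DMSO-only wells as the low control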
# Target sequence (P78536 215-824 limits assumed): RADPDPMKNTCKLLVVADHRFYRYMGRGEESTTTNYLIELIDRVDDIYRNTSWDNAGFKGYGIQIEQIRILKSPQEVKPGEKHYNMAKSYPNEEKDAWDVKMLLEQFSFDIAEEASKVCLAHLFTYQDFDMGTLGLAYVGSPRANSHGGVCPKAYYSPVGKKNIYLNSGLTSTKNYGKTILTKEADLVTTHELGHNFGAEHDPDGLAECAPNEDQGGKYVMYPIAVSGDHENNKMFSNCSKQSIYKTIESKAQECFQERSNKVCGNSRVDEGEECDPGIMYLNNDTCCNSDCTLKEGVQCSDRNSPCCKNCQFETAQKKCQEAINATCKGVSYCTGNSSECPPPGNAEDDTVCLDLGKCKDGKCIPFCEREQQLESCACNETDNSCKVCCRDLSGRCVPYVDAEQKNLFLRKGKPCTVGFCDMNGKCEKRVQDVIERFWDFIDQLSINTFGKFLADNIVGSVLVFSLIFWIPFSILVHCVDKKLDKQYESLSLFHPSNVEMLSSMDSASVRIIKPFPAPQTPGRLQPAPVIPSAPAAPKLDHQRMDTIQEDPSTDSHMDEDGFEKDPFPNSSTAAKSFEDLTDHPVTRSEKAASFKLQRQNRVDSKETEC
# NRP1-CendR mod: alters CendR peptide binding to human NRP-1; FAM-RPARPAR peptide binding to NRP-1, fluorescence polarization; inhibition, % at 25 µM; actives 0.85% (n = 360,000); AID 602438;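 active = inhibition or corrected inhibition above about 18%, plus a signal ratio from 0.5 to 1.5, limit read from the data, passing the limit was not always enough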
# FAS TE block: inhibitors of human fatty acid synthase thioesterase domain. P49327. recombinant FAS-TE, OMFH fluorogenic substrate, fluorescence endpoint. inhibition, % at 15 µM. actives 0.67% (n = 360,000);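 active = compounds whose normalised, plate-corrected inhibition of enzyme fluorescence in the single-dose primary screen is 50% or more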;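 note: 0% = DMSO with enzyme and 100% = substrate without enzyme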
# Arrestin-AP2 inh: inhibitors of human beta-arrestin and AP2 interaction. actives 0.31% (n = 340,000). AID 504490. FITC-arrestin peptide / GST-AP2 beads, flow cytometry; AP2 beta2 appendage carries R879A mutation. inhibition, % at 10 µM;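 active = inhibition above a set limit, near 3 SD of compounds lacking own fluorescence, cut at about 54% in these data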;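 note: plate controls were DMSO wells for no effect and 5 µM unlabelled arrestin peptide for full effect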
#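 System: GST-tagged AP2 beta2-adaptin appendage (R879A) on 4 µm glutathione beads / Reagent: FITC-arrestin peptide, 50 nM / Detection: HyperCyt-sampled flow cytometry, FL1 channel, ex 488/em 535 nm / Timing: 12 min plus 1 h, RT / Buffer or medium: PBS plus Tween 20 (0.05%) and BSA (0.1%)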
# ADAM10 inh: ADAM10 inhibition, QFRET primary screen; O14672; recombinant ADAM10, EDANS/DABCYL FRET peptide cleavage, 3 h; inhibition, % at 7 µM; actives 0.62% (n = 370,000);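 active = inhibition above a per-campaign cutoff equal to the mean of compounds falling between control-based bounds plus 3 SD, cut at about 20% in these data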;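 note: 0% = DMSO wells while the 100% control is not disclosed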
# FAS-TE inh conf: FAS thioesterase (human) inhibition, confirmation. shares compounds with FAS TE block. AID 624325. actives 45% (n = 2,300). recombinant FAS-TE, OMFH fluorogenic substrate, fluorescence. inhibition, % at 15 µM;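 active = compounds inhibiting the enzyme by at least 50% at 15 µM in any one of the replicates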;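 note: 0% = enzyme with DMSO only and 100% = wells lacking enzyme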
# * hit, by the source's call; · = no result given. Sampled rows, rich in hits. Any-hit rate of the full collection: about 2.9%.
SMILES,CaV13 ICDI inh,ADAM17 inh,NRP1-CendR mod,FAS TE block,Arrestin-AP2 inh,ADAM10 inh,FAS-TE inh conf
Cc1ccc(Cn2cc(S(=O)(=O)c3ccc(Cl)cc3)c(=O)c3cc(F)ccc32)cc1,-5.2,0.1,-5.0,3.2,4.7,5.4,·
COc1ccc(C(=O)Nn2c(SCc3cccc([N+](=O)[O-])c3)nc3ccccc3c2=O)cc1,-7.8,2.0,6.2,58.7*,22.2,9.4,51.1*
ON=C1c2ccccc2-c2ccc(F)cc21,-6.0,0.3,-4.5,-58.9,1.5,7.2,·
CCN(CC)S(=O)(=O)c1ccc(N2CCOCC2)c(NC(=O)C(=O)c2c(-c3ccccc3)cc3ccccn23)c1,-4.3,-0.1,0.7,54.0*,-11.7,3.1,33.7
O=C(Nc1ncc2c(n1)-c1ccccc1OC2)c1cccc([N+](=O)[O-])c1,-16.9,-17.9,3.6,54.7*,-7.7,-49.8,64.2*
Cc1ccc(NC(=O)C2CCCN2c2nn3c(=O)cc(C)nc3s2)cc1 (centres undefined),-6.5,1.1,-8.8,-1.4,1.4,-1.8,·
Cc1ccc(Cl)cc1N1CCN(S(=O)(=O)c2ccc3c(c2)oc(=O)n3C)CC1,-3.9,1.6,4.1,52.0*,13.3,-2.5,6.7
O=C(COC(=O)c1cc([N+](=O)[O-])ccc1NCCO)c1ccccc1,-3.5,6.1,-1.0,59.3*,-0.3,9.8,67.8*
O=c1oc(Nc2ccccc2Cl)nc2ccccc12,-2.2,-8.4,7.7,24.7,-8.8,-22.9,·
COc1cccc(NC(=O)CN2C(=O)CSc3ccc(S(=O)(=O)N4CCCCC4)cc32)c1,-3.3,3.1,9.4,53.3*,-15.8,12.4,65.8*
CN(C(=O)COC(=O)c1cc([N+](=O)[O-])ccc1Cl)c1ccccc1,-7.5,6.2,-7.7,52.4*,2.4,-3.5,62.1*
CC[N+]1(C)CCC(O)(/C=C/c2ccccc2)C(C(=O)/C=C/c2ccccc2)C1 (centres undefined),-6.1,-2.2,-0.1,-6.5,-16.5,0.1,·
COc1ccc(/C=N/NC(=O)c2ccc(CN3c4cccc5cccc(c45)S3(=O)=O)cc2)cc1,-5.2,-65.9,-7.7,79.4*,6.2,-305.7,9.7
N/C(=N\OC(=O)CC1CCCCC1)c1cccc([N+](=O)[O-])c1,-4.9,-0.3,9.8,62.5*,-3.8,-1.5,67.8*
O=C(COC(=O)c1cc([N+](=O)[O-])ccc1NCCO)NCc1cccs1,5.3,-0.9,9.7,73.0*,5.4,-8.0,77.6*
COc1ccc([C@@H]2[C@@H]3C(=O)N(C(C)(C)C)C(=O)[C@@H]3[C@]3(CC(C)C)C(=O)N(c4ccc(C(F)(F)F)cc4)C(=O)N23)cc1,-10.6,-3.5,-6.1,67.0*,-5.4,1.1,37.0
COC(=O)C(CCCCNC(=O)c1ccc([N+](=O)[O-])cc1)NC(=O)c1ccc([N+](=O)[O-])cc1 (centres undefined),-11.8,3.3,-1.0,50.1*,3.3,9.6,52.4*
COC(=O)c1ccccc1NC(=S)NC(NC(=O)COc1ccccc1)C(Cl)(Cl)Cl (centres undefined),-7.7,3.7,10.5,71.0*,0.9,-3.3,36.5
Cc1oc2c(cc(NS(=O)(=O)c3ccc(C(C)C)cc3)c3ccccc32)c1C(=O)O,-3.5,1.1,85.2,-25.5,16.7,6.4,·
O=C(Cc1ccccc1)NCC(=O)OCC(=O)c1cccc([N+](=O)[O-])c1,-4.3,6.8,-5.8,-4.8,24.4,11.9,·
C/C(=N/Nc1ccc(C(=O)O)cc1)c1ccc2c(c1)Nc1ccccc1S2,-3.7,-10.8,-16.5,51.5*,25.8,-62.3,62.1*
CCCC/C=C1/[C@@H](CC)N(Cc2ccc(OC)cc2OC)C2=N[C@H](c3ccccc3)CC(=O)N21,·,-7.8,·,·,·,-4.5,·
CC(C)CNS(=O)(=O)/C=C/c1ccccc1CCNC(=O)OC(C)(C)C,·,-1.7,·,·,·,5.4,·
O=C(OC12CCCN(C1)/C(=C/c1cccc(Cl)c1)C2)c1ccc(Cl)cc1 (centres undefined),·,3.3,·,·,·,3.5,·
Cn1cccc1CC(=O)NN=C/C=C\c1ccco1,·,0.8,·,·,·,-17.0,·
SMILES,CaV13 ICDI inh,ADAM17 inh,NRP1-CendR mod,FAS TE block,Arrestin-AP2 inh,ADAM10 inh,FAS-TE inh conf
O=C(C1=NN(c2ccccc2)C2C(=O)N(c3ccc(Cl)cc3)C(=O)C12)c1ccccc1 (centres undefined),-18.0,-0.8,-29.9,5.3,15.4,8.9,·
Cc1ccc2c(C)nc(/N=C(\N)NC(=O)N3c4ccccc4Sc4ccccc43)nc2c1,-2.8,-5.0,-4.1,63.6*,-7.3,-12.8,3.9
C/C(=N\Nc1ccc(C(=O)O)cc1)c1ccc2c(c1)Nc1ccccc1S2,-4.9,-9.1,-33.7,71.3*,-9.4,-31.4,60.7*
Cc1ccc2nc(/N=C(\N)NC(=O)N3c4ccccc4Sc4ccccc43)nc(C)c2c1,-14.9,-4.8,-15.7,55.2*,10.5,-8.5,-4.7
Cc1c(C(=O)Nc2ccc(-c3nnc4n3CCCCC4)cc2)oc2c1ccc1ccccc12,-2.6,-4.0,-8.8,78.0*,18.3,-7.4,6.2
Cc1cccc(-c2cccc3c4c([nH]c23)[C@@H]2C[C@H](N(C)C(=O)c3ccccc3C)[C@H]([C@H](C)O)C(=O)N2CC4)c1,·,2.1,·,·,·,3.0,·
CN(C)C(=O)c1ccc(NC(=O)CSc2nnc(-c3cccs3)n2N)cc1,-2.0,-0.9,11.9,-7.1,2.2,-2.5,·
O=C(COC(=O)c1cc([N+](=O)[O-])ccc1Cl)NCCc1ccccc1,-4.8,1.3,0.7,76.1*,1.9,-13.1,83.4*
COc1ccc(C2CC(c3ccccc3)=NN2C(=O)COC(=O)c2cccc(S(=O)(=O)N(C)C)c2)cc1 (centres undefined),-2.9,5.8,-5.3,71.8*,10.7,18.7,-0.2
O=C(O)CN1C(=O)/C(=C\c2ccccc2OCc2ccc(Cl)cc2)SC1=S,-3.8,3.9,-58.2,14.5,7.0,10.2,·
CC(C)(C)N(Cc1ccccc1)C(=O)COC(=O)c1ccc([N+](=O)[O-])o1,-5.7,-0.5,-27.8,50.4*,0.3,-16.4,51.9*
COC(=O)c1cnn2c(C(F)(F)F)cc(-c3ccccc3)nc12,-7.9,-36.1,-12.7,6.5,5.8,-118.7,·
Cc1ccc(CN2CCCCC(NC(=O)Nc3cccc([N+](=O)[O-])c3)C2=O)cc1 (centres undefined),·,-2.7,·,·,·,2.3,·

# Compound activity from PubChem BioAssay.
